In ChEMBL document CHEMBL4351015, “Design, synthesis and biological evaluation of 3-(imidazo[1,2-a]pyrazin-3-ylethynyl)-2-methylbenzamides as potent and selective pan-tropomyosin receptor kinase (TRK) inhibitors” (Eur J Med Chem, 2019):
Values belong to the compound of their own block, whether it stands above or below them.

How the values were obtained:
[1] = target: High affinity nerve growth factor receptor (Homo sapiens, UniProt P04629); test: Inhibition of recombinant human His-tagged TrkA catalytic domain (441 to 796 residues) expressed in baculovirus expression system using tyr 01 as substrate incubated for 1 hr by Z'-Lyte assay
Sequence of High affinity nerve growth factor receptor (P04629 whole entry, the tested form may be a part): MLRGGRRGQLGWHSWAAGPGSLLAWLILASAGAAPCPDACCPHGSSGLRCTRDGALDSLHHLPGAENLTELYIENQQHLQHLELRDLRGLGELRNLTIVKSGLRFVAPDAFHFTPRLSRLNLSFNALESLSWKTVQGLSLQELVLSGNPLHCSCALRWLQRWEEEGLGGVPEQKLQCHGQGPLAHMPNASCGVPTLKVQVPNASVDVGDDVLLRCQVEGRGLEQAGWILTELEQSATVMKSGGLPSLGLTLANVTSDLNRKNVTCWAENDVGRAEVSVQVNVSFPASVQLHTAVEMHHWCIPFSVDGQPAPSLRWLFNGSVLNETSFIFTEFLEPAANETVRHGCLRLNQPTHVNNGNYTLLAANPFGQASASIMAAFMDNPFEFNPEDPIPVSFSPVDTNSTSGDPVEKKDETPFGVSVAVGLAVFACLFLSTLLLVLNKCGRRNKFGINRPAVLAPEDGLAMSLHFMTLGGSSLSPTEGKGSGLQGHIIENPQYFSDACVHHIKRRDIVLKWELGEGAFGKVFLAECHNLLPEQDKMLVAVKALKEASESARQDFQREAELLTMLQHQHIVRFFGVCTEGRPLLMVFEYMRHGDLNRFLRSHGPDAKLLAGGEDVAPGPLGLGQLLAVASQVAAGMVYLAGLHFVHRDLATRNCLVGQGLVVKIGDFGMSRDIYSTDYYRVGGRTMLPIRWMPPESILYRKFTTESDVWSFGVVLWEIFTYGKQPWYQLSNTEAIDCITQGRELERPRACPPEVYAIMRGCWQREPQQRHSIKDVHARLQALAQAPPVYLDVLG

[2] = target: NT-3 growth factor receptor (Homo sapiens, UniProt Q16288); test: Inhibition of recombinant human His-tagged TrkC cytoplasmic domain (510 to 825 residues) expressed in baculovirus using tyr 01 as substrate incubated for 1 hr by Z'-Lyte assay
Sequence of NT-3 growth factor receptor (Q16288 whole entry, the tested form may be a part): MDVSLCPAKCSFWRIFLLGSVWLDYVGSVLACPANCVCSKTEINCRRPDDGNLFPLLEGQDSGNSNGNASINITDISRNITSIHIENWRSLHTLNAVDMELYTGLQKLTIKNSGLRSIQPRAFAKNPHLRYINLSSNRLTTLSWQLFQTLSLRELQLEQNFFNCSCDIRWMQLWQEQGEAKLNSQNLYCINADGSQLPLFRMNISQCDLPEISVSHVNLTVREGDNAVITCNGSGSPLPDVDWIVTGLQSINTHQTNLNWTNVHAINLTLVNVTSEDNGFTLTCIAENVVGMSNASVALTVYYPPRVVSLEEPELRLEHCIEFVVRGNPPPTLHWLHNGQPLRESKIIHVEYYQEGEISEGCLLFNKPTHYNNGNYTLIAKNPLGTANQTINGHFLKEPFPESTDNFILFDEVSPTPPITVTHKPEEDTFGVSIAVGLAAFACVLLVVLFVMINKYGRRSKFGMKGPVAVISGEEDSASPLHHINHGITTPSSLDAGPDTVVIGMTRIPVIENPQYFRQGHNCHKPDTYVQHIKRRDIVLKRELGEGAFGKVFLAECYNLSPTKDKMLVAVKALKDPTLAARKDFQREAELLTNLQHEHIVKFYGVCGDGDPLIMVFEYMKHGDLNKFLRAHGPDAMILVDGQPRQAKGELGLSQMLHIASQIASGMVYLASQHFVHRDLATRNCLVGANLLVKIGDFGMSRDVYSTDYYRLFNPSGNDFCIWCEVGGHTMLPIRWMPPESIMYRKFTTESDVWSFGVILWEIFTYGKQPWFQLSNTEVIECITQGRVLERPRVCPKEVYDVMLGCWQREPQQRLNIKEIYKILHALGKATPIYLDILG

[3] = target: T1, BDNF/NT-3 growth factors receptor (Homo sapiens, UniProt Q16620); test: Inhibition of recombinant human His-tagged TrkB catalytic domain (526 to 838 residues) expressed in baculovirus expression system using tyr 01 as substrate incubated for 1 hr by Z'-Lyte assay
Target sequence in this assay (Q16620 whole entry, the tested form may be a part): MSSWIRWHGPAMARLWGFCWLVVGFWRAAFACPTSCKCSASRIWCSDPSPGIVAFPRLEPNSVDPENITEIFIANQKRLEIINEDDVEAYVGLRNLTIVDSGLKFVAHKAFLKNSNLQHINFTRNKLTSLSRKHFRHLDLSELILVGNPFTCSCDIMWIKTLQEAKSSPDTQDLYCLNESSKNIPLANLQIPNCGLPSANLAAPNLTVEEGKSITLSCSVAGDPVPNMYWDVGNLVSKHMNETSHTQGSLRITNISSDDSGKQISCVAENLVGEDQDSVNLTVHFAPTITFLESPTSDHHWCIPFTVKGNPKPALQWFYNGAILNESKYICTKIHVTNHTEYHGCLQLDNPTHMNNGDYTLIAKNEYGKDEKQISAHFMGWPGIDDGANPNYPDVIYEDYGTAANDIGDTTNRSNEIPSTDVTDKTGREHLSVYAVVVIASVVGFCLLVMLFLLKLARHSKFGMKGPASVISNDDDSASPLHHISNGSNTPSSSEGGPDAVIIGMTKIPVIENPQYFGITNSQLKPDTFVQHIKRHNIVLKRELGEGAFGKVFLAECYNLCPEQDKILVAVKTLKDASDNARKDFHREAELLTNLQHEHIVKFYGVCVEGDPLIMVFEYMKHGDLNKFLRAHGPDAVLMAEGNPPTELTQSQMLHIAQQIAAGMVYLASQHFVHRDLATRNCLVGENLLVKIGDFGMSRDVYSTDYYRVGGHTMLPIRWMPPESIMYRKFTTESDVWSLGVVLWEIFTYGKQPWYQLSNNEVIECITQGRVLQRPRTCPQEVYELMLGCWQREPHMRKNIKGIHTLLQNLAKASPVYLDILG

[4] = target: Tyrosine-protein kinase ABL1 (Homo sapiens, UniProt P00519); test: Inhibition of recombinant full length human His-tagged ABL1 expressed in baculovirus infected insect cells using tyr 02 as substrate incubated for 2 hr by Z'-Lyte assay
Sequence of Tyrosine-protein kinase ABL1 (P00519 whole entry): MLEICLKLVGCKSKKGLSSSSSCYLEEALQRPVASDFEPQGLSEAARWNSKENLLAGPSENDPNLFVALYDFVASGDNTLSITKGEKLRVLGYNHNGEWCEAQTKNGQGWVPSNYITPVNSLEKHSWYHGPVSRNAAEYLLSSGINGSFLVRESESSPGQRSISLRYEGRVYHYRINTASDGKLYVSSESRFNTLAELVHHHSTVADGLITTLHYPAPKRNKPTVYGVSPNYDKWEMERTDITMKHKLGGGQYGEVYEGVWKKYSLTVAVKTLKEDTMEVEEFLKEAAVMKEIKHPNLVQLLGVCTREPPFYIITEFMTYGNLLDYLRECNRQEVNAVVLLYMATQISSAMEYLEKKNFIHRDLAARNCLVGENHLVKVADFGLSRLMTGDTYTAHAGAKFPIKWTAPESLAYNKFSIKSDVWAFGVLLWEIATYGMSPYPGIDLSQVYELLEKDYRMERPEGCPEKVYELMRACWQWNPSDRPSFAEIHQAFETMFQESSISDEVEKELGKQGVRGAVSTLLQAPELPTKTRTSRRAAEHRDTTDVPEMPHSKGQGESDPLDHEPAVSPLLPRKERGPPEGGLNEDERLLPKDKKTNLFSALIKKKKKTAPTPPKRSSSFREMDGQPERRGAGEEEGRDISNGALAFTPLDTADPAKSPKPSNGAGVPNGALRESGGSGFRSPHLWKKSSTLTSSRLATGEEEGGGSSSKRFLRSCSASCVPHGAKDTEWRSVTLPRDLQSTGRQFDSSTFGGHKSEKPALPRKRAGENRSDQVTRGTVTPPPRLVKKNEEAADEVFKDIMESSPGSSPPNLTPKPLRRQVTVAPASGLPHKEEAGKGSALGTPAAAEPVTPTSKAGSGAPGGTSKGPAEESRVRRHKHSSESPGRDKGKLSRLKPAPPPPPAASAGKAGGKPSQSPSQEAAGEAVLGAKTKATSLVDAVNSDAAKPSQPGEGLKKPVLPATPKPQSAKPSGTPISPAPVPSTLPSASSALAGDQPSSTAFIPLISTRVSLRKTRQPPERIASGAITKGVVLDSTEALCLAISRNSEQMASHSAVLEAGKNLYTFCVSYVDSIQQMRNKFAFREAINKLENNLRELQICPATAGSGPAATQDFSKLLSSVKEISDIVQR

[5] = Drug concentration in Sprague-Dawley rat brain at 25 mg/kg, po administered via gavage incubated for 2 hrs by LC/MS-MS analysis; type: ADME, organism-based; conditions: read-out: Ct
[6] = target: T1, BDNF/NT-3 growth factors receptor; test: Inhibition of BDNF-induced TrkB (unknown origin) activation transfected in human SH-SY5Y cells assessed as decrease in Erk phosphorylation incubated for 6 hrs followed by BDNF addition further incubated for 30 mins by Western blot analysis; type: cell-based
How it was run: (§1)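 SH-SY5Y-TrkB stable transfectants were pretreated with 0–2.0 µM compound for 6 h, then given BDNF 10 ng/mL or none for 30 min. Lysates were run on 8–12% SDS-PAGE, blotted to PVDF and blocked in 5% BSA. Primary antibodies were applied overnight at 4 °C, then HRP secondary, with ECL detection. Phospho and total TrkB, PLC-γ1, Akt (Ser473, Thr308) and Erk were probed, with GAPDH as control.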
Target sequence in this assay (Q16620 32-822 limits assumed): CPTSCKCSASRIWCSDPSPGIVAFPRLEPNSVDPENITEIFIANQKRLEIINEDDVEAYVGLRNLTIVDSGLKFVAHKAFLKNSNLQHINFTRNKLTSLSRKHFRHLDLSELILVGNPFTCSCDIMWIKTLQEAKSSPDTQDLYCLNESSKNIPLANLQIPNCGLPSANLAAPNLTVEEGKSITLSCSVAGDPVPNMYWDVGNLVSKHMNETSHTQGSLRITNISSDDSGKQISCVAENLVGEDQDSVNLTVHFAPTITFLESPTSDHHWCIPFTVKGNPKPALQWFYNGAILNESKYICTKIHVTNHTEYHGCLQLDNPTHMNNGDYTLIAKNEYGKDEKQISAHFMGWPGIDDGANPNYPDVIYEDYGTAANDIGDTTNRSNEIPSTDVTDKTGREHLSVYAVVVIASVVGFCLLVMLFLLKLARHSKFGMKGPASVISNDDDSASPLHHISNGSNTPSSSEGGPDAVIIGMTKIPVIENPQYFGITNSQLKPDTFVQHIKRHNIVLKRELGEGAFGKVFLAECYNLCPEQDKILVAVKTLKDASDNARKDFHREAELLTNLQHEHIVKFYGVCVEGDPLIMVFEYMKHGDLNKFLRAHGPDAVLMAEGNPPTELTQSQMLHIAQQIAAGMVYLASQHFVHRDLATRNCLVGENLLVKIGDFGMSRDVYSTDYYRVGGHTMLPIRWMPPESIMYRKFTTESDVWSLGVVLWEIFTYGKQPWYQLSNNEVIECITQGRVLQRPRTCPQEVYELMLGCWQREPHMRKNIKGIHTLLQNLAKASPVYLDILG

[7] = Drug concentration in Sprague-Dawley rat brain at 25 mg/kg, po administered via gavage incubated for 0.5 hrs by LC/MS-MS analysis; type: ADME, organism-based; conditions: read-out: Ct
SH-SY5Y [8] = test: Inhibition of BDNF-induced cell invasion in human SH-SY5Y cells transfected with TrkB (unknown origin) at 200 nM incubated for 24 hrs by crystal violet staining microscopy-based matrigel assay relative to control; type: functional
How it was run: (§2)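 Invasion through Matrigel chambers: 1.5 X 10⁶ SH-SY5Y-TrkB cells in FBS-free medium with 0, 8, 40 or 200 nM compound were placed on top. Complete medium with or without BDNF 10 ng/mL went below. After 24 h at 37 °C, cells were fixed in methanol and stained with 0.25% crystal violet, and top-surface cells were removed. Six random fields were counted at 200X; mean of three independent experiments.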

[9] = Ratio of drug concentration in brain to blood of Sprague-Dawley rat at 25 mg/kg, po administered via gavage incubated for 8 hrs by LC/MS-MS analysis; type: ADME, organism-based; conditions: brain and blood, read-out: BBR
[10] = Effect on ERK phosphorylation in BDNF-induced human SH-SY5Y cells up to 2 uM preincubated for 6 hrs followed by BDNF addition and measured after 30 mins by Western blot analysis; type: cell-based; conditions: 0.5 h
[11] = Drug concentration in Sprague-Dawley rat brain at 25 mg/kg, po administered via gavage incubated for 8 hrs by LC/MS-MS analysis; type: ADME, organism-based; conditions: read-out: Ct
[12] = target: RAC-alpha serine/threonine-protein kinase (Homo sapiens, UniProt P31749); test: Effect on ATK phosphorylation in BDNF-induced human SH-SY5Y cells up to 2 uM preincubated for 6 hrs followed by BDNF addition and measured after 30 mins by Western blot analysis; type: cell-based; conditions: 0.5 h
Sequence of RAC-alpha serine/threonine-protein kinase (P31749 whole entry): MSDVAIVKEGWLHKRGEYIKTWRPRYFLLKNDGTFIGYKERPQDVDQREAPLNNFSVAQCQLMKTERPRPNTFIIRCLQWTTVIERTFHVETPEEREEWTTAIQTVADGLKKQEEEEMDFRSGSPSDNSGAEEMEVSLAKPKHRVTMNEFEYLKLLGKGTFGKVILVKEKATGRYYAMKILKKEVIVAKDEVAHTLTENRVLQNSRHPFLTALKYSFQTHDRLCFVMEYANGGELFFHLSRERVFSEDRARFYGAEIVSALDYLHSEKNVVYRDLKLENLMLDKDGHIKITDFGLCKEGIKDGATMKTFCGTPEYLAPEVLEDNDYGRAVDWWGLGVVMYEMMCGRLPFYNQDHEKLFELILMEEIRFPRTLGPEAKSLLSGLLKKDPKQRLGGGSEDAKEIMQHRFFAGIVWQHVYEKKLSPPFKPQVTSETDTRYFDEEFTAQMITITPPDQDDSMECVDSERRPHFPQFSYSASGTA

SH-SY5Y [13] = test: Inhibition of BDNF-induced cell migration in human SH-SY5Y cells transfected with TrkB (unknown origin) at 200 nM incubated for 24 hrs by crystal violet staining microscopy based transwell assay relative to control; type: functional
How it was run: (§3)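 Transwell migration: 1.5 X 10⁶ SH-SY5Y-TrkB cells in FBS-free medium containing 0, 8, 40 or 200 nM compound went in the top chamber. The bottom chamber held complete medium with or without BDNF 10 ng/mL. After 24 h at 37 °C, cells were methanol-fixed and stained with 0.25% crystal violet, and non-migrated cells were removed. Cells were counted in six random fields at 200X; mean of three independent experiments.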

SH-SY5Y [14] = test: Inhibition of BDNF-induced cell invasion in human SH-SY5Y cells transfected with TrkB (unknown origin) at 40 nM incubated for 24 hrs by crystal violet staining microscopy-based matrigel assay relative to control; type: functional; how it was run: as §2
[15] = Plasma concentration in Sprague-Dawley rat at 25 mg/kg, po administered via gavage incubated for 0.5 hrs by LC/MS-MS analysis; type: ADME, organism-based
[16] = Ratio of drug concentration in brain to blood of Sprague-Dawley rat at 25 mg/kg, po administered via gavage incubated for 0.5 hrs by LC/MS-MS analysis; type: ADME, organism-based; conditions: brain and blood, read-out: BBR
[17] = target: T1, BDNF/NT-3 growth factors receptor; test: Inhibition of TrkB (unknown origin) transfected in human SH-SY5Y cells assessed as decrease in BDNF-induced TrkB phosphorylation at >=16 nM incubated for 6 hrs followed by BDNF addition further incubated for 30 mins by Western blot analysis; type: cell-based; how it was run: as §1
Target sequence in this assay (Q16620 32-822 limits assumed): as the sequence (Q16620 32-822 limits assumed) above

SH-SY5Y [18] = test: Inhibition of BDNF-induced cell migration in human SH-SY5Y cells transfected with TrkB (unknown origin) incubated for 24 hrs by crystal violet staining microscopy based transwell assay; type: functional; how it was run: as §3
SH-SY5Y [19] = test: Inhibition of BDNF-induced cell migration in human SH-SY5Y cells transfected with TrkB (unknown origin) at 40 nM incubated for 24 hrs by crystal violet staining microscopy based transwell assay relative to control; type: functional; how it was run: as §3
[20] = Plasma concentration in Sprague-Dawley rat at 25 mg/kg, po administered via gavage incubated for 2 hrs by LC/MS-MS analysis; type: ADME, organism-based
SH-SY5Y [21] = test: Neurotoxicity in human SH-SY5Y cells assessed as reduction in cell viability incubated for 72 hrs by CCK8 assay; type: toxicity, cell-based
[22] = target: T1, BDNF/NT-3 growth factors receptor; test: Inhibition of BDNF-induced TrkB (unknown origin) activation transfected in human SH-SY5Y cells assessed as decrease in Akt phosphorylation at Thr308 residue incubated for 6 hrs followed by BDNF addition further incubated for 30 mins by Western blot analysis; type: cell-based; how it was run: as §1
Target sequence in this assay (Q16620 32-822 limits assumed): as above

SH-SY5Y [23] = test: Inhibition of cell migration in human SH-SY5Y cells transfected with TrkB (unknown origin) assessed as reduction in BDNF-induced wound closure at 40 nM incubated for 24 hrs by bright field microscopy relative to control; type: functional
How it was run: (§4)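 SH-SY5Y-TrkB monolayers were grown to near confluence and scratched with a pipette tip, then washed with PBS. Cells were incubated 24 h in MEM/F-12 with 2% FBS, with or without BDNF 10 ng/mL and with compound. Three random fields were imaged by bright-field microscopy and % wound closure was measured. Run three times, each in triplicate.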

[24] = target: T1, BDNF/NT-3 growth factors receptor; test: Inhibition of BDNF-induced TrkB (unknown origin) activation transfected in human SH-SY5Y cells assessed as decrease in PLCgamma1 phosphorylation incubated for 6 hrs followed by BDNF addition further incubated for 30 mins by Western blot analysis; type: cell-based; how it was run: as §1
Target sequence in this assay (Q16620 32-822 limits assumed): as above

[25] = Plasma concentration in Sprague-Dawley rat at 25 mg/kg, po administered via gavage incubated for 8 hrs by LC/MS-MS analysis; type: ADME, organism-based
SH-SY5Y [26] = test: Antiproliferative activity against human SH-SY5Y cells transfected with TrkB (unknown origin) assessed as reduction in cell viability incubated for 72 hrs by CCK8 assay; type: functional, cell-based
How it was run: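 SH-SY5Y-TrkB cells (SH-SY5Y stably transfected with pRP-TrkB, kept under 0.5 µg/ml puromycin in 1:1 MEM/F-12 with 10% FBS) seeded at 1500-3000/well, left overnight. Compounds 0.000457–3 µM were then added with or without BDNF 10 ng/ml for 72 h. Read-out by CCK8. IC50 came from concentration-response curve fitting, reported as mean ± SD from at least three independent experiments.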

SH-SY5Y [27] = test: Inhibition of BDNF-induced cell migration in human SH-SY5Y cells transfected with TrkB (unknown origin) at 8 nM incubated for 24 hrs by crystal violet staining microscopy based transwell assay relative to control; type: functional; how it was run: as §3
SH-SY5Y [28] = test: Inhibition of cell migration in human SH-SY5Y cells transfected with TrkB (unknown origin) assessed as reduction in BDNF-induced wound closure at 200 nM incubated for 24 hrs by bright field microscopy relative to control; type: functional; how it was run: as §4
SH-SY5Y [29] = test: Inhibition of BDNF-induced cell invasion in human SH-SY5Y cells transfected with TrkB (unknown origin) at 8 nM incubated for 24 hrs by crystal violet staining microscopy-based matrigel assay relative to control; type: functional; how it was run: as §2
SH-SY5Y [30] = test: Inhibition of BDNF-induced cell invasion in human SH-SY5Y cells transfected with TrkB (unknown origin) incubated for 24 hrs by crystal violet staining microscopy-based matrigel assay; type: functional; how it was run: as §2
SH-SY5Y [31] = test: Inhibition of cell migration in human SH-SY5Y cells transfected with TrkB (unknown origin) assessed as reduction in BDNF-induced wound closure at 8 nM incubated for 24 hrs by bright field microscopy relative to control; type: functional; how it was run: as §4
[32] = target: T1, BDNF/NT-3 growth factors receptor; test: Inhibition of TrkB (unknown origin) transfected in human SH-SY5Y cells assessed as decrease in BDNF-induced TrkB phosphorylation incubated for 6 hrs followed by BDNF addition further incubated for 30 mins by Western blot analysis; type: cell-based; how it was run: as §1
Target sequence in this assay (Q16620 32-822 limits assumed): as above

[33] = Ratio of drug concentration in brain to blood of Sprague-Dawley rat at 25 mg/kg, po administered via gavage incubated for 2 hrs by LC/MS-MS analysis; type: ADME, organism-based; conditions: brain and blood, read-out: BBR

IC50 [1]: > 1000 nM | IC50 [2]: > 1000 nM | IC50 [3]: > 1000 nM | IC50 [4]: > 1000 nM
Structure (SMILES): CC(C)c1c(C#Cc2cnc3cnccn23)cccc1C(=O)Nc1cc(CN2CCN(C)CC2)cc(C(F)(F)F)c1

Structure (SMILES): Cc1c(C#Cc2cnc3cnc(-c4ccc(N)cc4)cn23)cccc1C(=O)Nc1cc(CN2CCN(C)CC2)cc(C(C)C)c1
concentration at 2 h [5]: 0.355 ng/mL | inhibition [6]: Dose-dependent effect | concentration at 0.5 h [7]: 0.078 ng/mL | inhibition at 0.2 µM (SH-SY5Y [8]): 85.5% | Kp at 8 h [9]: 8.3 | Activity [10]: Not Active | IC50 [1]: 2.65 nM | concentration at 8 h [11]: 0.09 ng/mL | Activity [12]: Not Active | inhibition at 0.2 µM (SH-SY5Y [13]): 82% | inhibition at 0.04 µM (SH-SY5Y [14]): 61.9% | concentration at 0.5 h [15]: 7.33 ng/mL | Kp at 0.5 h [16]: 6.4 | inhibition [17]: 100% | inhibition (SH-SY5Y [18]): Dose-dependent effect | inhibition at 0.04 µM (SH-SY5Y [19]): 53.3% | concentration at 2 h [20]: 33.2 ng/mL | Activity (SH-SY5Y [21]): Non-Toxic | inhibition [22]: Dose-dependent effect | inhibition at 0.04 µM (SH-SY5Y [23]): 76.6% | inhibition [24]: Dose-dependent effect | concentration at 8 h [25]: 6.52 ng/mL | IC50 (SH-SY5Y [26]): 58 nM | IC50 [2]: 2.95 nM | inhibition at 0.008 µM (SH-SY5Y [27]): 22.7% | inhibition at 0.2 µM (SH-SY5Y [28]): 77.5% | inhibition at 0.008 µM (SH-SY5Y [29]): 9.1% | IC50 [3]: 10.5 nM | inhibition (SH-SY5Y [30]): Dose-dependent effect | IC50 [4]: > 1000 nM | inhibition at 0.008 µM (SH-SY5Y [31]): 50.1% | inhibition [32]: Dose-dependent effect | Kp at 2 h [33]: 6

IC50 [1]: > 1000 nM | IC50 [3]: > 1000 nM | IC50 [4]: > 1000 nM
Structure (SMILES): COc1c(C#Cc2cnc3cnccn23)cccc1C(=O)Nc1cc(CN2CCN(C)CC2)cc(C(F)(F)F)c1

IC50 [1]: 29.2 nM | IC50 [3]: 22.7 nM | IC50 [4]: > 1000 nM
Structure (SMILES): Cc1c(C#Cc2cnc3cnc(-c4ccccc4)cn23)cccc1C(=O)Nc1cc(CN2CCN(C)CC2)cc(C(F)(F)F)c1

IC50 [1]: 8.24 nM | IC50 [3]: 9.37 nM
Structure (SMILES): Cc1ccc(C(=O)Nc2cc(CN3CCN(C)CC3)cc(C(F)(F)F)c2)cc1C#Cc1cnc2cnccn12

IC50 [1]: 132 nM | IC50 [3]: 178 nM | IC50 [4]: 449 nM
Structure (SMILES): Cc1cc(C#Cc2cnc3cnccn23)cc(C(=O)Nc2cc(CN3CCN(C)CC3)cc(C(F)(F)F)c2)c1

IC50 [1]: 41.6 nM | IC50 [3]: 43.9 nM | IC50 [4]: 33.3 nM
Structure (SMILES): CN1CCN(Cc2cc(NC(=O)c3cccc(C#Cc4cnc5cnccn45)c3)cc(C(F)(F)F)c2)CC1

IC50 [1]: 39.8 nM | IC50 [3]: 38.3 nM | IC50 [4]: > 1000 nM
Structure (SMILES): Cc1c(C#Cc2cnc3cnccn23)cccc1C(=O)Nc1cc(CN2CCN(C)CC2)cc(C(F)(F)F)c1

IC50 [1]: > 1000 nM | IC50 [2]: > 1000 nM | IC50 [3]: > 1000 nM | IC50 [4]: > 1000 nM
Structure (SMILES): CCCc1c(C#Cc2cnc3cnccn23)cccc1C(=O)Nc1cc(CN2CCN(C)CC2)cc(C(F)(F)F)c1

IC50 [1]: 17.4 nM | IC50 [3]: 41.3 nM | IC50 [4]: > 1000 nM
Structure (SMILES): Cc1cc(CN2CCN(C)CC2)cc(NC(=O)c2cccc(C#Cc3cnc4cnc(-c5ccc(N)cc5)cn34)c2C)c1
